Source: ChEMBL document CHEMBL3244150, “Semisynthetic cephalosporins. Synthesis and structure-activity relationships of analogues with 7-acyl groups derived from 2-(cyanomethylthio)acetic acid or 2-[(2,2,2-trifluoroethyl)thio]acetic acid and their sulfoxides and sulfones” (1977)
≈ marks a conversion by molar mass, not a printed value. Calls of active or inactive are those of the source. The rule behind the calls is not given here.

Key:
Enterococcus faecalis = test: Antibacterial activity against Streptococcus faecalis after overnight incubation by twofold agar dilution method; format: functional
Procedure, shortened: (§1)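 Twofold agar dilution on Trypticase soy agar buffered to pH 6.0. MIC recorded in ug/ml.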

Klebsiella aerogenes = test: Antibacterial activity against Enterobacter aerogenes ATCC 13048 after overnight incubation by twofold agar dilution method; format: functional; procedure, shortened: as §1
Pseudomonas aeruginosa = test: Antibacterial activity against Pseudomonas aeruginosa after overnight incubation by twofold agar dilution method; format: functional, organism-based; procedure, shortened: as §1
Escherichia coli [1] = test: Antibacterial activity against Escherichia coli 12140 after overnight incubation by twofold agar dilution method; format: functional; procedure, shortened: as §1
Staphylococcus aureus = test: Antibacterial activity against penicillin G-resistant Staphylococcus aureus HH 127 after overnight incubation by twofold agar dilution method; format: functional
Procedure, shortened: (§2)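 MIC (ug/ml) determined by twofold agar dilution on Trypticase soy agar buffered to pH 6.0.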

Shigella flexneri = test: Antibacterial activity against Shigella paradysenteriae HH 117 after overnight incubation by twofold agar dilution method; format: functional; procedure, shortened: as §2
Escherichia coli [2] = test: Antibacterial activity against Escherichia coli 12140 infected in sc dosed mouse assessed as mouse survival after 3 days; format: functional; settings: Escherichia coli, 12140, sc, 72 h; read-out: PD50
Procedure, shortened: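 Mice infected ip with approximately 2 X 10 organisms per mouse of E. coli 12140 culture diluted in 5% hog gastric mucin (uniformly lethal). Fourfold dilutions dosed sc in equally divided portions at 1 and 5 h postinfection; five groups of ten mice each. Survivors observed for 3 days. PD50 = total dose (mg/kg) protecting 50% of mice, calculated by Litchfield and Wilcoxon method.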

Salmonella paratyphi = test: Antibacterial activity against Salmonella paratyphi ATCC 12176 after overnight incubation by twofold agar dilution method; format: functional, Salmonella enterica subsp. enterica serovar Paratyphi A; settings: Salmonella enterica; procedure, shortened: as §2
Klebsiella pneumoniae = test: Antibacterial activity against Klebsiella pneumoniae 4200 after overnight incubation by twofold agar dilution method; format: functional; procedure, shortened: as §1

Row | SMILES | MIC (Enterococcus faecalis) | MIC (Klebsiella aerogenes) | Activity (Pseudomonas aeruginosa) | MIC (Escherichia coli [1]) | MIC (Staphylococcus aureus) | MIC (Shigella flexneri) | ED50 (Escherichia coli [2]) | MIC (Salmonella paratyphi) | MIC (Klebsiella pneumoniae)
1 | Cn1nnnc1SCC1=C(C(=O)[O-])N2C(=O)[C@@H](NC(=O)C[S+]([O-])CC#N)[C@H]2SC1.[Na+] (stereo not given in full) | > 13 µg/mL | 12.5 µg/mL | inactive | 1.6 µg/mL | 1.6 µg/mL | 1.6 µg/mL | 10 mg/kg | 0.8 µg/mL | 1.6 µg/mL
2 | CC(=O)OCC1=C(C(=O)[O-])N2C(=O)[C@@H](NC(=O)C[S+]([O-])CC(F)(F)F)[C@H]2SC1.[Na+] (stereo not given in full) | > 13 µg/mL | 6.3 µg/mL | inactive | 6.3 µg/mL | 0.8 µg/mL | 3.1 µg/mL | 25 mg/kg | 1.6 µg/mL | 3.1 µg/mL
3 | Cn1nnnc1SCC1=C(C(=O)[O-])N2C(=O)[C@@H](NC(=O)CSCC#N)[C@H]2SC1.[Na+] | > 13 µg/mL | 12.5 µg/mL | inactive | 0.8 µg/mL | 0.4 µg/mL | 0.8 µg/mL | 11 mg/kg | 0.4 µg/mL | 1.6 µg/mL
4 | Cc1nnc(SCC2=C(C(=O)[O-])N3C(=O)[C@@H](NC(=O)CSCC(F)(F)F)[C@H]3SC2)s1.[Na+] | > 13 µg/mL | 25 µg/mL | inactive | 6.3 µg/mL | 0.2 µg/mL | 1.6 µg/mL | 33 mg/kg | 6.3 µg/mL | 6.3 µg/mL
5 | CC(=O)OCC1=C(C(=O)[O-])N2C(=O)[C@@H](NC(=O)CSCC(F)(F)F)[C@H]2SC1.[Na+] | > 13 µg/mL | 50 µg/mL | inactive | 6.3 µg/mL | 0.4 µg/mL | 6.3 µg/mL | 184 mg/kg | 6.3 µg/mL | 3.1 µg/mL
6 | Cc1nnc(SCC2=C(C(=O)O)N3C(=O)[C@@H](NC(=O)Cn4cnnn4)[C@H]3SC2)s1 [CEFAZOLIN] | > 13 µg/mL | 1.6 µg/mL (≈ 3.52 µM) | inactive | 0.8 µg/mL (≈ 1.76 µM) | 0.4 µg/mL (≈ 0.88 µM) | 0.4 µg/mL (≈ 0.88 µM) | 6 mg/kg | 0.8 µg/mL (≈ 1.76 µM) | 0.8 µg/mL (≈ 1.76 µM)
7 | CC(=O)OCC1=C(C(=O)[O-])N2C(=O)[C@@H](NC(=O)C[S+]([O-])CC#N)[C@H]2SC1.[Na+] (stereo not given in full) | > 13 µg/mL | 25 µg/mL | inactive | 12.5 µg/mL | 1.6 µg/mL | 6.3 µg/mL | 21 mg/kg | 3.1 µg/mL | 6.3 µg/mL
8 | Cc1nnc(SCC2=C(C(=O)[O-])N3C(=O)[C@@H](NC(=O)C[S+]([O-])CC(F)(F)F)[C@H]3SC2)s1.[Na+] (stereo not given in full) | > 13 µg/mL | 6.3 µg/mL | inactive | 3.1 µg/mL | 0.8 µg/mL | 0.8 µg/mL | 6 mg/kg | 1.6 µg/mL | 3.1 µg/mL
9 | Cc1nnc(SCC2=C(C(=O)[O-])N3C(=O)[C@@H](NC(=O)CS(=O)(=O)CC(F)(F)F)[C@H]3SC2)s1.[Na+] | > 13 µg/mL | 12.5 µg/mL | inactive | 6.3 µg/mL | 1.6 µg/mL | 6.3 µg/mL | 35 mg/kg | 6.3 µg/mL | 6.3 µg/mL
10 | Cc1nnc(SCC2=C(C(=O)[O-])N3C(=O)[C@@H](NC(=O)C[S+]([O-])CC#N)[C@H]3SC2)s1.[Na+] (stereo not given in full) | > 13 µg/mL | 6.3 µg/mL | inactive | 3.1 µg/mL | 0.8 µg/mL | 0.8 µg/mL | 22 mg/kg | 0.8 µg/mL | 1.6 µg/mL
11 | Cn1nnnc1SCC1=C(C(=O)O)N2C(=O)[C@@H](NC(=O)CSC(F)(F)F)[C@H]2SC1 [CEFAZAFLUR] | > 13 µg/mL | 1.6 µg/mL (≈ 3.4 µM) | inactive | 0.4 µg/mL (≈ 0.85 µM) | 0.4 µg/mL (≈ 0.85 µM) | 0.2 µg/mL (≈ 0.425 µM) | 2 mg/kg | 0.4 µg/mL (≈ 0.85 µM) | 0.8 µg/mL (≈ 1.7 µM)
12 | CC(=O)OCC1=C(C(=O)[O-])N2C(=O)[C@@H](NC(=O)CSCC#N)[C@H]2SC1.[Na+] | > 13 µg/mL | > 200 µg/mL | inactive | 6.3 µg/mL | 0.2 µg/mL | 6.3 µg/mL | > 200 mg/kg | 1.6 µg/mL | 1.6 µg/mL
13 | Cc1nnc(SCC2=C(C(=O)[O-])N3C(=O)[C@@H](NC(=O)CSCC#N)[C@H]3SC2)s1.[Na+] | > 13 µg/mL | > 200 µg/mL | inactive | 1.6 µg/mL | 0.2 µg/mL | 1.6 µg/mL | 14 mg/kg | 1.6 µg/mL | 1.6 µg/mL
14 | CC(=O)OCC1=C(C(=O)O)N2C(=O)[C@@H](NC(=O)Cc3cccs3)[C@H]2SC1 [CEPHALOTHIN] | > 13 µg/mL | 50 µg/mL (≈ 126 µM) | inactive | 3.1 µg/mL (≈ 7.82 µM) | 0.2 µg/mL (≈ 0.504 µM) | 6.3 µg/mL (≈ 15.9 µM) | 50 mg/kg | 1.6 µg/mL (≈ 4.04 µM) | 3.1 µg/mL (≈ 7.82 µM)
15 | CC(=O)OCC1=C(C(=O)O)N2C(=O)[C@@H](NC(=O)CS(=O)(=O)CC#N)[C@H]2SC1 | > 13 µg/mL | 50 µg/mL (≈ 120 µM) | inactive | 6.3 µg/mL (≈ 15.1 µM) | 1.6 µg/mL (≈ 3.83 µM) | 6.3 µg/mL (≈ 15.1 µM) | 35 mg/kg | 3.1 µg/mL (≈ 7.43 µM) | 25 µg/mL (≈ 59.9 µM)
16 | Cn1nnnc1SCC1=C(C(=O)[O-])N2C(=O)[C@@H](NC(=O)CSCC(F)(F)F)[C@H]2SC1.[Na+] | > 13 µg/mL | 6.3 µg/mL | inactive | 1.6 µg/mL | 0.2 µg/mL | 0.4 µg/mL | 11 mg/kg | 0.8 µg/mL | 3.1 µg/mL
17 | Cc1nnc(SCC2=C(C(=O)O)N3C(=O)[C@@H](NC(=O)CS(=O)(=O)CC#N)[C@H]3SC2)s1 | > 13 µg/mL | 12.5 µg/mL (≈ 25.5 µM) | inactive | 6.3 µg/mL (≈ 12.9 µM) | 1.6 µg/mL (≈ 3.27 µM) | 3.1 µg/mL (≈ 6.33 µM) | 15 mg/kg | 6.3 µg/mL (≈ 12.9 µM) | 6.3 µg/mL (≈ 12.9 µM)
18 | CC(=O)OCC1=C(C(=O)O)N2C(=O)[C@@H](NC(=O)CC#N)[C@H]2SC1 [CEPHACETRILE] | > 13 µg/mL | 6.3 µg/mL (≈ 18.6 µM) | inactive | 6.3 µg/mL (≈ 18.6 µM) | 0.4 µg/mL (≈ 1.18 µM) | 3.1 µg/mL (≈ 9.14 µM) | 25 mg/kg | 3.1 µg/mL (≈ 9.14 µM) | 3.1 µg/mL (≈ 9.14 µM)
19 | Cn1nnnc1SCC1=C(C(=O)[O-])N2C(=O)[C@@H](NC(=O)C[S+]([O-])CC(F)(F)F)[C@H]2SC1.[Na+] (stereo not given in full) | > 13 µg/mL | 6.3 µg/mL | inactive | 0.8 µg/mL | 1.6 µg/mL | 0.4 µg/mL | 1.5 mg/kg | 1.6 µg/mL | 0.4 µg/mL
20 | CC(=O)OCC1=C(C(=O)[O-])N2C(=O)[C@@H](NC(=O)CS(=O)(=O)CC(F)(F)F)[C@H]2SC1.[Na+] | > 13 µg/mL | 50 µg/mL | inactive | 25 µg/mL | 3.1 µg/mL | 12.5 µg/mL | 100 mg/kg | 3.1 µg/mL | 6.3 µg/mL
